LMPTP block: blocks human LMPTP phosphatase. AID 651560. recombinant LMPTP-A, OMFP fluorogenic substrate, fluorescence intensity. inhibition, % at 20 µM. 360,000 tested, 0.22% active. P24666;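 active = compounds that cut the enzyme signal by at least half of the control window in the single-dose screen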
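Test system: LMPTP-A phosphatase enzyme; input: 0.625 nM LMPTP-A final; reagent: OMFP substrate, 400 µM final; compound dosing: 20 µM single dose, 3% DMSO; incubation: 50 min dark incubation at room temperature; measured by: endpoint fluorescence intensity from OMFP dephosphorylation; measure: % inhibition relative to no-enzyme and uninhibited control wells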
Rpn11 block: inhibitors of human proteasome Rpn11. O00487. human 26S proteasome, Ub4-pepOG fluorescence polarization; 20S core pre-blocked with epoxomicin. inhibition, % at 20 µM. 360,000 tested, 0.59% active. AID 588493;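 active = inhibition at 20 µM, scaled to each plate's controls, above about 33%, limit read from the data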
Target sequence (O00487 whole entry, looked up): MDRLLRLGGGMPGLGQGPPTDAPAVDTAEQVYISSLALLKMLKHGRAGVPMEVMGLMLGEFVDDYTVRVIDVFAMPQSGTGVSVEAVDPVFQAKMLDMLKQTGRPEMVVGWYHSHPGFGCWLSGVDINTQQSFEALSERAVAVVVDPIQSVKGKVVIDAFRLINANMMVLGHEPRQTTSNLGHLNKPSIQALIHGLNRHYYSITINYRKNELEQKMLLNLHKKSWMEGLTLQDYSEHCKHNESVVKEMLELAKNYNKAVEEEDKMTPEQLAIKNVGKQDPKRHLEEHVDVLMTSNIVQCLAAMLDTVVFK
STEP block: STEP (human) phosphatase inhibition; 360,000 tested, 0.25% active; P54829; recombinant STEP, OMFP fluorogenic substrate, fluorescence; inhibition, % at 20 µM;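 active = inhibition at 20 µM, scaled per plate between control wells, above about 37%, limit read from the data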
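Material: STEP (striatal-enriched tyrosine phosphatase) enzyme, cell-free | Medium: 50 mM Bis-Tris pH 6.0 with 2.5 mM DTT and 0.005% Tween 20 | Read-out: Percent inhibition scaled to no-enzyme and uninhibited-enzyme controls, plate-pattern corrected | Signal: Fluorescence read at 480 nm ex / 540 nm em | Times: 20 min reaction, room temperature, in the dark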
DNMT1 inh: DNMT1 (human) enzyme inhibition; P26358; DNMT1 molecular beacon, Hinp1I cleavage, fluorescence; inhibition (reported as % activation of signal), % at 10 µM; 360,000 tested, 0.83% active; in the data active = inhibition above about 50%
SUMO1-SIM PPI: SUMO1-SIM interaction modulation. SUMO1 binding to a labelled peptide, TR-FRET, 1 h. inhibition, % at 20 µM. 360,000 tested, 0.33% active. AID 602429; in the data active = inhibition above about 37%
Target sequence (P63165 whole entry, looked up): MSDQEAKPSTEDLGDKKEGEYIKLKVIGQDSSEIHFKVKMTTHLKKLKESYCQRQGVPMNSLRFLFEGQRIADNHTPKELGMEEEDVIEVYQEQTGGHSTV
Scp1 inh: inhibitors of human Scp-1 phosphatase; inhibition, % at 20 µM; 340,000 tested, 0.88% active; Q9GZU7; AID 493091; Recombinant Scp1, phosphopeptide, malachite green phosphate absorbance;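 active = inhibition above about 50% at 20 µM, limit read from the data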
Target sequence (Q9GZU7 76-261 limits assumed): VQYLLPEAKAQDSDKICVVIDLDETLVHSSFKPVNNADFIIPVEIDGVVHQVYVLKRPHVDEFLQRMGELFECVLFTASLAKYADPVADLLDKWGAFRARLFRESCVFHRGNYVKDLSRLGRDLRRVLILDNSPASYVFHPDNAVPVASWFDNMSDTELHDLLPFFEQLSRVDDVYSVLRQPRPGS
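Assay system: SCP-1 catalytic fragment, aa 76-261 | Buffer or medium: Tris acetate buffer pH 5.5 with MgCl2 and Tween-20 | Compound: One concentration, 20 µM, with 1.0% DMSO | Also added: Phospho 17-mer peptide substrate | Signal: Absorbance at 630 nm | Incubation: 45 min enzyme reaction at room temperature | Measure: % inhibition of SCP-1 phosphate liberation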
Beacon interf DR: beacon fluorescence artifact, dose response counter-screen | IC50, µM | 200 tested, under 10 active | molecular beacon fluorescence, spectral interference counter-screen | shares compounds with DNMT1 inh; call rule not given here
DNMT1 confirm: DNMT1 inhibition confirmation, single concentration; shares compounds with DNMT1 inh; DNMT1 molecular beacon HinP1I cleavage, fluorescence; inhibition, % at 10 µM; 2,300 tested, 8% active;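 active = average inhibition of at least 30% in the single-concentration confirmation test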
DNMT1 interf: beacon fluorescence artifact counter-screen | shares compounds with DNMT1 inh | 2,300 tested, 1% active | activation (fluorescence interference), % at 10 µM | DNMT1 molecular beacon spectral interference counterscreen, fluorescence 485/520;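 active = activation of at least 30% at 10 µM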;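 note: DNMT1 catalytic domain with a HinP1I cleavage step and a FAM/dabcyl DNA beacon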
Large screens that a line does not name were inactive (follow-up assays come after a bar, where shown). An excerpt weighted towards active compounds, which were near 2.3% of everything screened.

CCc1nc(N=Nc2c(O)[nH]c3ccccc23)c2c3c(sc2n1)CCC3	DNMT1 inh 64 | DNMT1 confirm inactive | DNMT1 interf inactive
Cc1cccc(N2CC(C(=O)Nc3nnc(SCC(=O)Nc4nccs4)s3)CC2=O)c1 (stereo unspecified)	DNMT1 inh 53.2 | DNMT1 confirm inactive | DNMT1 interf inactive
Oc1[nH]c2ccccc2c1N=Nc1ccc(F)cc1	DNMT1 inh 62.7 (not shown: Rpn11 block) | Beacon interf DR 20.4 | DNMT1 confirm 31.1 | DNMT1 interf inactive
C=CCc1cccc2cc(C(=O)Nc3ccc(CC(=O)O)cc3)c(=O)oc12	DNMT1 inh 81 | DNMT1 confirm inactive | DNMT1 interf inactive
CCc1ccc(NC(=O)C(C)OC(=O)c2ccc(N3CCCC3)c([N+](=O)[O-])c2)cc1 (stereo unspecified)	none
Cc1ccc(-c2noc(CNS(=O)(=O)c3ccccc3)n2)cc1	none
C=CCn1c(CSc2ccccc2[N+](=O)[O-])n[nH]c1=S	DNMT1 inh 70 | DNMT1 confirm inactive | DNMT1 interf inactive
O=C(NCCCO)c1ccc2nc(-c3ccco3)c(-c3ccco3)nc2c1	SUMO1-SIM PPI 45 | DNMT1 confirm inactive | DNMT1 interf inactive
O=C(O)c1cccc(NC(=O)c2ccc(COc3ccc(Cl)cc3)cc2)c1	none
CN1CCCN(c2cc(-c3ccc4ccccc4c3)nc3ccnn23)CC1	none (no result: Scp1 inh)
C(=C\c1ccco1)/c1ccc2ccccc2n1	LMPTP block 57, DNMT1 inh 80 | DNMT1 confirm inactive | DNMT1 interf inactive
Cc1cc(F)ccc1NCc1ccc([N+](=O)[O-])cc1	none
C[C@@H](C(=O)Nc1nccs1)N1C(=O)C2CC=CCC2C1=O (stereo partly specified)	DNMT1 inh 60 | DNMT1 confirm inactive | DNMT1 interf inactive
O=c1cc(-c2ccncc2)oc2c1ccc1ccccc12	none
O=C(Nc1ccccc1O)c1ccc(NS(=O)(=O)c2cccc3cccnc23)cc1	none
Cn1cc(CN2C[C@H]3CC[C@H]2C3)c(-c2ccccc2F)n1	DNMT1 inh 58 | DNMT1 confirm inactive | DNMT1 interf inactive
O=C(NNc1cc(N2CCCC2)nc(N2CCCC2)n1)c1ccc([N+](=O)[O-])cc1	DNMT1 inh 55.6, SUMO1-SIM PPI 37.1 | DNMT1 confirm inactive | DNMT1 interf inactive
CCNC(=O)NC(=O)C(C)OC(=O)c1cccn1C (stereo unspecified)	none
CCOc1ccc2ccccc2c1CNc1nnnn1CC	DNMT1 inh 92 | DNMT1 confirm inactive | DNMT1 interf inactive
COc1ccc(COC(=O)C2CCN(C(=O)c3ccc(Cl)cc3)CC2)cc1F	none
C=CCN1C(=O)/C(=C/c2ccc(OC)cc2)S/C1=N/c1nccs1	none
Cc1ccccc1-c1cc2nc(C)c(C)c(=O)n2[nH]1	DNMT1 inh 84 | DNMT1 confirm inactive | DNMT1 interf inactive
Clc1ccccc1-c1ccc(/C=N/Nc2nncc(-c3ccccc3)n2)o1	DNMT1 inh 69 | DNMT1 confirm inactive | DNMT1 interf inactive
CCc1ccc(S(=O)(=O)/N=C2\C=C(NS(=O)(=O)c3ccccc3)C(=O)c3ccccc32)cc1	none
O=C(OCCc1cc2ccccc2c(=O)o1)c1ccc2c(c1)OCO2	DNMT1 inh 71 | DNMT1 confirm inactive | DNMT1 interf inactive
Cc1ccc(CN2C(=O)CCC2C(=O)NCc2ccc3c(c2)OCO3)cc1 (stereo unspecified)	DNMT1 inh 91 | DNMT1 confirm inactive | DNMT1 interf inactive
CN(C)C(CNc1ccc(S(C)(=O)=O)cc1[N+](=O)[O-])c1ccccc1 (stereo unspecified)	none
O=C(NCCCn1ccnc1)C(=O)c1c[nH]c2ccccc12	none
COc1cc(/C=C2\SC(=S)N(NS(=O)(=O)c3ccc(C)cc3)C2=O)cc(OC)c1OC	none
Cc1ccc(S(=O)(=O)N2[C@@H](c3ccc(C(C)(C)C)cc3)C(C(=O)O)=CC[C@H]2c2cccc(Cl)c2)cc1	none
CCOC(=O)/C(=C/C=C1\Sc2cc(C)c(C)cc2N1CC)C(C)=O	none (not shown: Rpn11 block)
O=c1cc(-c2ccco2)oc2c1ccc1ccccc12	DNMT1 inh 65 | DNMT1 confirm inactive | DNMT1 interf inactive
C/C(CC(=O)NCc1ccco1)=N\NC(=O)Cc1ccccc1	none
CC1(C(=O)Nc2ccc3nc[nH]c3c2)CCN1C(=O)C1(c2ccccc2)CC1 (stereo unspecified)	DNMT1 inh 101 (no result: Scp1 inh) | DNMT1 confirm inactive | DNMT1 interf inactive
O=C(Nc1cccc(Cl)c1)c1nc[nH]c1C(=O)NCCCNC(=O)c1[nH]cnc1C(=O)Nc1cccc(Cl)c1	DNMT1 inh 61 | DNMT1 confirm inactive | DNMT1 interf inactive
O=C(Nc1cc2c(oc1=O)CCCC2=O)c1ccc(Cl)cc1	DNMT1 inh 97, Scp1 inh 68 | DNMT1 confirm inactive | DNMT1 interf inactive
CC(C)c1nnc(NC(=O)c2ccc3c(c2)OCO3)s1	none
COc1ccc(-c2nc3oc4cc(OC)ccc4c(=O)c3c(=O)n2Cc2ccco2)cc1	none
CCc1ccc(-n2nnnc2SCC(=O)Nc2ccc(NC(C)=O)cc2)cc1	none
COC(=O)CCN1CCC2CC1c1cc(Cl)ccc12 (stereo unspecified)	none
CC1CCCC(NC(=O)CN2C(=O)NC(C)(c3cc(F)ccc3F)C2=O)C1C (stereo unspecified)	none
Cn1cc(/C=C/c2cc[n+](C)cc2)c2cc(F)ccc21	DNMT1 inh 60 (not shown: Rpn11 block) | DNMT1 confirm 56 | DNMT1 interf 53
COc1ccc(/C=c2\sc3nc(-c4ccccc4OC)nn3c2=O)c(OC)c1	DNMT1 inh 71 | DNMT1 confirm inactive | DNMT1 interf inactive
Cc1ccc(/C=C2/C(=O)ON=C2c2ccccc2)o1	none
COc1cccc(/C=C2\SC(=O)N(CC(=O)NC3C=CS(=O)(=O)C3)C2=O)c1 (stereo unspecified)	none
CCOC(=O)c1ccc(N2C(=O)c3n[nH]c(C)c3C2c2ccc(OC)cc2)cc1 (stereo unspecified)	none
